Marks after values point to notes of the source that are not given here.
Columns and labels:
DQA1*03:01; DQB1*03:02 = DQA1*03:01; DQB1*03:02 (Homo sapiens, UniProt P01909+P01920, A209T/A45G/C70Q/D89A/DUP78-78/E183D/E77G/F237L/G63E/H199R/I129T/K197E/L178F/L74F/L98V/Q57E/Q76R/S185I/S97I/T217I/T49S/V73L/Y58L); assay: REVEAL MHC-peptide binding assay; conditions: HLA DQB1*03:02; percentage of signal of positive control peptide
Summary of the method: (§1)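 Overlapping 15-mer peptides (3-residue offset) spanning brown shrimp tropomyosin (Q3Y8M6) were tested in the REVEAL assay. It detects peptide-stabilised, natively folded MHC class II complexes via a labeled antibody. Scores at 0 and 24 h are expressed as % of signal from an allele-specific known T-cell epitope positive control. An intermediate-affinity control peptide verified assay performance. A score of ≥10% counted as a good binder.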

DRB1*11:01 = DRB1*11:01 (Homo sapiens, UniProt P01903+P01911, A100R/A169T/A87E/I96F/K41T/L162R/M171V/P40S/Q125H/Q178H/Q39Y/Q99D/R42S/S66Y/T262R/V115G/W38E); assay: REVEAL MHC-peptide binding assay; conditions: HLA DRB1*11:01; percentage of signal of positive control peptide
Summary of the method: as §1

DQA1*01:01; DQB1*05:01 = DQA1*01:01; DQB1*05:01 (Homo sapiens, UniProt P01909+P01920, A157S/A45G/A70V/C70R/D89V/E106S/E118A/E183D/E77G/F83G/G63E/H151Q/H199R/H252R/H253Q/I129T/I235V/I88M/INS77G/K197Q/L107V/L117V/L119Y/L178F/L71W/L74F/L85Q/L91A/L98M/M46L/N214S/P87R/Q116E/Q256R/Q57E/Q76K/R102G/R240Q/R75S/R78G/S102Y/S185I/S41F/S97I/T103A/T109R/T121G/T122I/T172A/T86R/V148I/V68A/V73E/Y34C/Y58G/Y62H); assay: REVEAL MHC-peptide binding assay; conditions: HLA DQB1*05:01; percentage of signal of positive control peptide
Summary of the method: as §1

DRB1*04:01 = DRB1*04:01 (Homo sapiens, UniProt P01903+P01911, A100K/A169T/F76Y/I96L/K127E/L162R/M171V/N62H/P40V/Q125Y/R42H/S133A/S149N/S66Y/V115G/V209L/W38E); assay: REVEAL MHC-peptide binding assay; conditions: HLA DRB1*04:01; percentage of signal of positive control peptide
Summary of the method: as §1

DRB1*07:01 = DRB1*07:01 (Homo sapiens, UniProt P01903+P01911, A100R/A102G/A103Q/D57E/D86V/E43K/F76Y/K127E/L162R/M171V/P40G/Q125H/Q99D/R33Q/R42Y/R54Q/S133A/S66F/T210M/V115G/Y107V/Y59L/Y89S); assay: REVEAL MHC-peptide binding assay; conditions: HLA DRB1*07:01; percentage of signal of positive control peptide
Summary of the method: as §1

DRB1*03:01 = DRB1*03:01 (Homo sapiens, UniProt P01903+P01911, A100K/A102G/A103R/A169T/F55Y/I96L/K41T/L162R/M171V/P40S/Q125H/Q178H/Q39Y/R42S/S66N/T106N/T262R/W38E/Y61H); assay: REVEAL MHC-peptide binding assay; conditions: HLA DRB1*03:01; percentage of signal of positive control peptide
Summary of the method: as §1

MHC class II alleles = assay: REVEAL MHC-peptide binding assay; set-up: species or system human; conditions: % of the positive control; allele not given
Summary of the method: as §1

DRB1*13:01 = DRB1*13:01 (Homo sapiens, UniProt P01903+P01911, A100E/A169T/K41T/L162R/M171V/P40S/Q125H/Q178H/Q39Y/Q99D/R42S/S66N/T262R/W38E/Y61H); assay: REVEAL MHC-peptide binding assay; conditions: HLA DRB1*13:01; percentage of signal of positive control peptide
Summary of the method: as §1

DRB1*15:01 = DRB1*15:01 (Homo sapiens, UniProt P01903+P01911); assay: REVEAL MHC-peptide binding assay; conditions: HLA DRB1*15:01; percentage of signal of positive control peptide
Summary of the method: as §1

DQA1*05:01; DQB1*02:01 = DQA1*05:01; DQB1*02:01 (Homo sapiens, UniProt P01909+P01920, A45G/A70V/D89A/E106A/E77G/E98D/H199R/L107V/N214S/P84L/P87L/T103K/T109R/T172A/T60S/V78E/V99I/Y58L/Y62S/Y69I/Y79F); assay: REVEAL MHC-peptide binding assay; conditions: HLA DQB1*02:01; percentage of signal of positive control peptide
Summary of the method: as §1

DRB1*10:01 = DRB1*10:01 (Homo sapiens, UniProt P01903+P01911, A100R/A169T/D57E/F55L/F60V/F69Y/F76Y/I96L/L162R/M171V/P40V/Q260P/Q39E/Q99R/R195Q/R42F/S149N/S66Y/T210M/V115G/V67A/W38E/Y59R/Y61H); assay: REVEAL MHC-peptide binding assay; conditions: HLA DRB1*10:01; percentage of signal of positive control peptide
Summary of the method: as §1

DRB1*09:01 = DRB1*09:01 (Homo sapiens, UniProt P01903+P01911, A100R/A103E/D57H/D86V/F55Y/F60I/F76Y/I96F/K127E/L162R/M171V/P40D/Q125H/Q99R/R33Q/R42F/S133A/S66N/T210M/V115G/W38K/Y107V/Y59G/Y89S); assay: REVEAL MHC-peptide binding assay; conditions: HLA DRB1*09:01; percentage of signal of positive control peptide
Summary of the method: as §1

CD4 T cells = assay: CFSE CD4 T cell proliferation assay; assay type: cell-based, human
[1] = test system: Peripheral blood mononuclear cells (PBMC); assay: Tritiated thymidine proliferation assay; assay type: cell-based, human

For “74: tropomyosin-derived 15-mer AYKEQIKTLTNKLKA [Peptide 74]”, the Binding score (DQA1*03:01; DQB1*03:02) was 19.28%, the Binding score (DRB1*11:01) was 10.94% and the Binding score (DQA1*01:01; DQB1*05:01) was 14.73%. It also gave a Binding score (DRB1*04:01) of 41.94% and a Binding score (DRB1*07:01) of 74.20%.

“63: tropomyosin-derived 15-mer ESKIVELEEELRVVG [Peptide 63]” was tested, and the Binding score (DRB1*03:01) was 29.06%.

“53: tropomyosin-derived 15-mer EADRKYDEVARKLAM [Peptide 53]” was tested, and the Binding score (DRB1*11:01) was 13.67%.

“80: tropomyosin-derived 15-mer RAEFAERSVQKLQKE [Peptide 80]” was tested, and the “Binding score (relative binding affinity)” value (MHC class II alleles) was ≤ 10% and the Binding score (DQA1*01:01; DQB1*05:01) was 9.26 ^a %.

Work on “3: tropomyosin-derived 15-mer KMQAMKLEKDNAMDR [Peptide 3]” yielded a Binding score (DRB1*04:01) of 23.52%.

In the case of “18: tropomyosin-derived 15-mer QLENDLDQVQESLLK [Peptide 18]”, the “Binding score (relative binding affinity)” value (MHC class II alleles) is reported as ≤ 10% and the Binding score (DRB1*04:01) is reported as 9.10 ^a %.

In the case of “29: tropomyosin-derived 15-mer VAALNRRIQLLEEDL [Peptide 29]”, the Binding score (DRB1*11:01) is reported as 22.35% and the Binding score (DRB1*13:01) is reported as 19.31%.

Substance “1: tropomyosin-derived 15-mer MDAIKKKMQAMKLEK [Peptide 1]” has a Binding score (DQA1*03:01; DQB1*03:02) of 35.20%, a Binding score (DRB1*11:01) of 18.74% and a Binding score (DRB1*15:01) of 14.02%.

Substance “66: tropomyosin-derived 15-mer ELRVVGNNLKSLEVS [Peptide 66]” has a Binding score (DQA1*05:01; DQB1*02:01) of 24.15% and a Binding score (DRB1*04:01) of 25.05%.

For “58: tropomyosin-derived 15-mer VEADLERAEERAETG [Peptide 58]”, the Binding score (DRB1*10:01) was 39.12%.

“34: tropomyosin-derived 15-mer ERSEERLNTATTKLA [Peptide 34]” gave a Binding score (DQA1*01:01; DQB1*05:01) of 22.67%.

For “51: tropomyosin-derived 15-mer ARFLAEEADRKYDEV [Peptide 51]”, the Binding score (DRB1*03:01) was 15.03% and the Binding score (DRB1*04:01) was 11.06%.

“8: tropomyosin-derived 15-mer ADTLEQQNKEANNRA [Peptide 8]” gave a Binding score (DQA1*05:01; DQB1*02:01) of 20.74%.

Work on “76: tropomyosin-derived 15-mer KTLTNKLKAAEARAE [Peptide 76]” yielded a Binding score (DRB1*10:01) of 37.57% and a Binding score (DRB1*09:01) of 89.92%.

With Tetanus Toxoid the “CD4 T cell proliferation (CFSE)” value (CD4 T cells) was “much greater level of CD4 T cell proliferation” and the “Proliferative T cell response by tritiated-thymidine incorporation” value [1] was “much higher proliferative responses”.

Substance “36: tropomyosin-derived 15-mer LNTATTKLAEASQAA [Peptide 36]” has a Binding score (DRB1*04:01) of 43.87%.

With “43: tropomyosin-derived 15-mer RKVLENRSLSDEERM [Peptide 43]” the “Binding score (relative binding affinity)” value (MHC class II alleles) was ≤ 10% and the Binding score (DQA1*01:01; DQB1*05:01) was 7.11 ^a %.

Substance “15: tropomyosin-derived 15-mer VHNLQKRMQQLENDL [Peptide 15]” has a Binding score (DRB1*11:01) of 11.01%.

“2: tropomyosin-derived 15-mer IKKKMQAMKLEKDNA [Peptide 2]” was tested, and the Binding score (DQA1*01:01; DQB1*05:01) was 13.94% and the Binding score (DRB1*13:01) was 26.06%.

“10: tropomyosin-derived 15-mer QNKEANNRAEKSEEE [Peptide 10]” showed a Binding score (DQA1*05:01; DQB1*02:01) of 25.17%.

For “21: tropomyosin-derived 15-mer QESLLKANIQLVEKD [Peptide 21]”, the Binding score (DRB1*09:01) was 8.32 ^a %.

In the case of “49: tropomyosin-derived 15-mer ENQLKEARFLAEEAD [Peptide 49]”, the Binding score (DQA1*01:01; DQB1*05:01) is reported as 19.65%.

For “54: tropomyosin-derived 15-mer RKYDEVARKLAMVEA [Peptide 54]”, the Binding score (DQA1*03:01; DQB1*03:02) was 7.98 ^a %.

“7: tropomyosin-derived 15-mer MDRADTLEQQNKEAN [Peptide 7]” showed a Binding score (DRB1*04:01) of 22.16%.

For “4: tropomyosin-derived 15-mer AMKLEKDNAMDRADT [Peptide 4]”, the Binding score (DRB1*03:01) was 74.69%.

For “24: tropomyosin-derived 15-mer QLVEKDKALSNAEGE [Peptide 24]”, the Binding score (DRB1*03:01) was 45.59% and the Binding score (DRB1*04:01) was 20.62%.

With “57: tropomyosin-derived 15-mer LAMVEADLERAEERA [Peptide 57]” the Binding score (DRB1*03:01) was 19.46%.

“13: tropomyosin-derived 15-mer EKSEEEVHNLQKRMQ [Peptide 13]” was tested, and the Binding score (DRB1*07:01) was 26.79%.

“5: tropomyosin-derived 15-mer LEKDNAMDRADTLEQ [Peptide 5]” gave a Binding score (DRB1*03:01) of 66.31%.
